OX1R antag-1 – antagonists of human orexin 1 receptor (OX1R); AID 485270, 2010; OX1R-expressing cells, FRET antagonist read-out; actives 1.8% (n = 330,000); inhibition, % at 6.6 µM; in the data active means inhibition mostly above about 38%, no sharp cut-off; inactive means mostly below about 40%;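 further: 0% = agonist challenge alone and 100% = reference antagonist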
Target sequence (O43613 whole entry, looked up): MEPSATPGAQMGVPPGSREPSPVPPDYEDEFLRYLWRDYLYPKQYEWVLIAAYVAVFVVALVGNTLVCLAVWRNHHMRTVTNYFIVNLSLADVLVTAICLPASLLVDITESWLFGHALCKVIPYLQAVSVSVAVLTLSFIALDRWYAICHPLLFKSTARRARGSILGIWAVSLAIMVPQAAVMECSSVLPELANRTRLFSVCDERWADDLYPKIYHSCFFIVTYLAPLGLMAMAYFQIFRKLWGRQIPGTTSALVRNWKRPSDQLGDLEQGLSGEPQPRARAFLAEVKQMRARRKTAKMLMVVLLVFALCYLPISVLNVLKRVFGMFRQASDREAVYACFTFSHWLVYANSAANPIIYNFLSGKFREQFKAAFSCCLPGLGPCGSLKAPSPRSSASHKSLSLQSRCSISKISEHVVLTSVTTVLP
TAAR1 agonist – human TAAR1 agonists, primary screen, Fluo-8 calcium fluorescence, CHO RD-HGA16 cells. activation, % at 3 µM. AID 624467, 2012. actives 0.99% (n = 360,000). vehicle wells 0%, saturating PEA agonist 100%;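 active means activation above the mean activation of all test compounds in the run plus 3 SD, cut at about 38% in these data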
Target sequence (Q96RJ0 whole entry, looked up): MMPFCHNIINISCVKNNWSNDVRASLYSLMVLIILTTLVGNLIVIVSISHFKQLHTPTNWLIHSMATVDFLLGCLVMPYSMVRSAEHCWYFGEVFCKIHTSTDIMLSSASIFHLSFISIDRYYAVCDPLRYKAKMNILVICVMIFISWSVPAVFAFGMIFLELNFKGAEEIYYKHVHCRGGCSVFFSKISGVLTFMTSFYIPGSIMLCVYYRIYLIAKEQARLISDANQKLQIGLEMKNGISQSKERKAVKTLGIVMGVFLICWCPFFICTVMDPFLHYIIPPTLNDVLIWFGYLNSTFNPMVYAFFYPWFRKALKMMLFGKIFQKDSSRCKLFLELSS
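Test system: RD-HGA16 (CHO) cells co-expressing Gα16 and hTAAR1 | Doses: Single dose, 3 µM | Schedule: 17-24 h seeding, 75 min 37 °C dye, 30 min RT | Evaluation: % activation from peak over basal fluorescence ratio, DMSO-to-PEA scaled | Technique: Kinetic Fluo-8 calcium fluorescence | Benchmarks: Low control DMSO, high control PEA (EC100)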
TAAR1 antagonist – human TAAR1 antagonists, primary screen, Fluo-8 calcium fluorescence, CHO RD-HGA16 cells. Trace amine-associated receptor 1 (Homo sapiens), Q96RJ0. antagonist. inhibition, % at 3 µM. actives 1.5% (n = 360,000). AID 624466, 2012;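 active means inhibition above a per-plate cutoff, the mean inhibition of test compounds on that plate plus 3 SD, cut at about 49% in these data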;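 further: 0% = DMSO plus EC80 beta-PEA response and 100% = DMSO alone without agonist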
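System: CHO RD-HGA16 cells bearing hTAAR1. Reagent: EC80 β-phenethylamine stimulus. Schedule: seeding 17-24 h prior, 75-min 37 °C, 30-min RT dye loading. Signal: Fluo-8 intracellular calcium dye fluorescence, real-time kinetic reads. Read-out: % inhibition from peak post-agonist over basal fluorescence ratio. Benchmarks: vehicle wells and EC80 agonist wells. Replicates: n of 1.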
GPR7 antag – GPR7 receptor antagonists, primary screen, cell-based, fluorescence, single concentration; Neuropeptides B/W receptor type 1 (Homo sapiens), P48145; inhibition, % at 4.4 µM; actives 1.1% (n = 290,000); GPR7-expressing cells, fluorescence antagonist assay; in the data active means inhibition above about 16%, passing the limit was not always enough;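 further: cells stimulated with the agonist NPW; 0% = agonist with vehicle and 100% = vehicle without agonist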
CHO parental Ca – ATP-evoked calcium signal inhibitors, parental CHO, primary screen, counter-screen for OX1R antagonist project, cell-based, fluorescence, Fluo-8 calcium dye. parental CHO-K1, ATP-induced calcium, Fluo-8 fluorescence. inhibition, % at 5.6 µM. actives 0.63% (n = 330,000);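 active means inhibition above that plate's mean sample inhibition plus 3 SD, cut at about 26% in these data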;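 further: 0% = ATP-challenged DMSO wells and 100% = DMSO wells without ATP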
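material = parental CHO cells | also added = ATP as calcium-mobilizing challenge | dosing = single point at 5.6 µM | detection = intracellular calcium via Fluo-8 no-wash fluorescent dye | read-out = % inhibition | benchmarks = low control ATP plus DMSO, high control DMSO only | repeats = one well per compound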
OX1R antag-2 – OX1R (HCRTR1) antagonists, primary screen, fluorescence, CHO/OX1R cells, Fluo-8 calcium, orexin A | Orexin/Hypocretin receptor type 1 (Homo sapiens), O43613 | Fluo-8 calcium fluorescence | inhibition, % at 5 µM | actives 0.43% (n = 330,000) | AID 434989, 2010;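 active means inhibition above its plate's threshold, mean inhibition of all tested compounds on the plate plus 3 SD, cut at about 37% in these data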;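 further: 0% = orexin A challenge wells and 100% = SB-334867-A antagonist wells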
TAAR1 nonsel count – nonselective antagonists in TAAR1 counter-screen cells, counter-screen for hTAAR1 antagonist project, cell-based, fluorescence, calcium | shares compounds with TAAR1 antagonist | counterscreen cell line, antagonist mode | inhibition, % at 3 µM | actives 77% (n = 2,400) | AID 651780, 2012; in the data active means inhibition above about 22%;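 further: CHO-Ga16 host cells stimulated with ATP at an EC80 level; 0% = agonist EC80 plus vehicle and 100% = vehicle without agonist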
TAAR1 ant conf – human TAAR1 antagonists, retest of hits, confirmation, cell-based, fluorescence; shares compounds with TAAR1 antagonist; TAAR1-expressing cells, fluorescence antagonist read-out; inhibition, % at 3 µM; actives 40% (n = 2,400); in the data active means inhibition above about 49%;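 further: CHO-Ga16 host cells challenged with agonist PEA near its EC80; 0% = agonist at EC80 plus vehicle and 100% = vehicle with no agonist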
Ga16 nonsel ag – calcium activation in Ga16-expressing cells, counter-screen for TAAR1 antagonist project, cell-based, fluorescence; shares compounds with TAAR1 antagonist; agonist counterscreen; activation, % at 3 µM; actives 18% (n = 2,400); AID 651953, 2012; in the data active means activation above about 12%;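 further: 0% = vehicle wells and 100% = saturating stimulus response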
TAAR1 ag count – TAAR1 activation by candidate antagonists – cell-based, fluorescence, counter-screen for TAAR1 antagonist project | shares compounds with TAAR1 antagonist | hTAAR1 cell line, agonist mode | activation, % at 3 µM | actives 2% (n = 2,400) | AID 651955, 2012; in the data active means activation above about 37%;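 further: CHO cells stably expressing TAAR1 with calcium dye readout; 0% = DMSO vehicle and 100% = full agonist response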
* = called active by the depositor. An excerpt weighted towards active compounds, which were near 4.6% of everything screened.

What do the screens show for `CC(C)CN1CCC(=O)N([C@H](CSc2ccccc2)Cc2ccccc2)CC1`?
OX1R antag-1: 35; TAAR1 agonist: 10; TAAR1 antagonist: 53*; GPR7 antag: 19; CHO parental Ca: -30; OX1R antag-2: -48; TAAR1 nonsel count: 18; TAAR1 ant conf: 30; Ga16 nonsel ag: 11; TAAR1 ag count: 18

How did COc1cc(NC(=O)c2cc3ccccc3cc2OC)ccc1NC(=O)c1cccs1 do in these assays?
OX1R antag-1: 45; TAAR1 agonist: 11; TAAR1 antagonist: 85*; GPR7 antag: -26; CHO parental Ca: 1; OX1R antag-2: -28; TAAR1 nonsel count: 23*; TAAR1 ant conf: 51*; Ga16 nonsel ag: 9; TAAR1 ag count: 8

How did CCCCCC(=O)N1C[C@H](n2cc(COC(=O)c3ccccc3)nn2)[C@@H](O)C[C@@H]1c1ccc(OC)cc1 do in these assays?
TAAR1 agonist: 2; TAAR1 antagonist: -24

Results for Nc1c(C(=O)NCC2CCCO2)sc2nc3c(c(-c4ccco4)c12)CC/C3=C\c1ccco1 (stereo not drawn) ?
TAAR1 agonist: 16; TAAR1 antagonist: 53*; GPR7 antag: 7; TAAR1 nonsel count: -2; TAAR1 ant conf: 0; Ga16 nonsel ag: 3; TAAR1 ag count: 2

What do the screens show for `CCOc1ccc(S(=O)(=O)Nc2cccc(C(=O)N3CCN(c4ccccn4)CC3)c2)cc1`?
TAAR1 agonist: 11; TAAR1 antagonist: 52*; TAAR1 nonsel count: 31*; TAAR1 ant conf: 49*; Ga16 nonsel ag: 16*; TAAR1 ag count: 15

How did CC[C@@H](NCCCn1cnc2c(SC)ncnc21)c1ccccc1 do in these assays?
TAAR1 agonist: 6; TAAR1 antagonist: -22

Results for COc1ccc(-c2nc(C#N)c(NCc3ccccc3Cl)o2)cc1 ?
OX1R antag-1: 14; TAAR1 agonist: 16; TAAR1 antagonist: 53*; GPR7 antag: -13; CHO parental Ca: -8; OX1R antag-2: -13; TAAR1 nonsel count: 4; TAAR1 ant conf: 7; Ga16 nonsel ag: 1; TAAR1 ag count: 6

Results for CCC(=O)Nc1ccc(S(=O)(=O)NCc2ccco2)cc1 ?
OX1R antag-1: 3; TAAR1 agonist: 2; TAAR1 antagonist: -6; GPR7 antag: -2; CHO parental Ca: -5; OX1R antag-2: 0

Results for O=C(O)CCCC(=O)N1CC(=O)Nc2ccccc21 ?
OX1R antag-1: 18; TAAR1 agonist: 6; TAAR1 antagonist: -18; GPR7 antag: 2; CHO parental Ca: 8; OX1R antag-2: -21

Results for CCOc1cc(S(=O)(=O)N2CCN(CC)CC2)ccc1Cl ?
OX1R antag-1: 11; TAAR1 agonist: 1; TAAR1 antagonist: 8; GPR7 antag: -9; CHO parental Ca: -20; OX1R antag-2: -13

What do the screens show for `Nc1cc(Cl)ccc1C(=O)OCC(=O)NC1CCCCC1`?
OX1R antag-1: 25; TAAR1 agonist: -2; TAAR1 antagonist: 102*; GPR7 antag: 0; CHO parental Ca: 30*; OX1R antag-2: 17; TAAR1 nonsel count: 11; TAAR1 ant conf: 8; Ga16 nonsel ag: 3; TAAR1 ag count: 12

Results for O=C(COc1ccccc1Cl)NC(=S)Nc1ccc(CN2CCOCC2)cc1 ?
OX1R antag-1: 9; TAAR1 agonist: 12; TAAR1 antagonist: 73*; GPR7 antag: 1; CHO parental Ca: -22; OX1R antag-2: -31; TAAR1 nonsel count: 47*; TAAR1 ant conf: 51*; Ga16 nonsel ag: 11; TAAR1 ag count: 12

How did CCN1C(=O)C(CC(=O)Nc2ccc(OC)cc2)N(CCc2ccc(F)cc2)C1=S (stereo not drawn) do in these assays?
OX1R antag-1: 6; TAAR1 agonist: 11; TAAR1 antagonist: 69*; GPR7 antag: 13; CHO parental Ca: -2; OX1R antag-2: -8; TAAR1 nonsel count: 42*; TAAR1 ant conf: 59*; Ga16 nonsel ag: 13*; TAAR1 ag count: 12

What do the screens show for `CCOC(=O)CN1C(=O)NC(C)(c2ccc(OC(F)F)cc2)C1=O` (stereo not drawn)?
OX1R antag-1: 12; TAAR1 agonist: 15; TAAR1 antagonist: -14; GPR7 antag: 5; CHO parental Ca: 14; OX1R antag-2: -12

What do the screens show for `COc1ccc(-c2cc(C(=O)N/N=C/c3cc(OC)c(OC)cc3OC)c3ccccc3n2)cc1`?
OX1R antag-1: 3; TAAR1 agonist: 9; TAAR1 antagonist: 68*; CHO parental Ca: -19; OX1R antag-2: -26; TAAR1 nonsel count: 28*; TAAR1 ant conf: 36; Ga16 nonsel ag: 6; TAAR1 ag count: 3

What do the screens show for `COc1ccc(CCN2C(=O)c3[nH]nc(-c4ccccc4O)c3C2c2cccc(Cl)c2)cc1` (stereo not drawn)?
OX1R antag-1: 9; TAAR1 agonist: 12; TAAR1 antagonist: 59*; GPR7 antag: -12; CHO parental Ca: -10; OX1R antag-2: -40; TAAR1 nonsel count: 19; TAAR1 ant conf: 40; Ga16 nonsel ag: 8; TAAR1 ag count: 12

Results for COc1cc(COCC(O)CN2CCN(CCN3C(=O)c4cccc5cccc(c45)C3=O)CC2)cc(OC)c1OC (stereo not drawn) ?
OX1R antag-1: 22; TAAR1 agonist: -1; TAAR1 antagonist: -9; GPR7 antag: -6; CHO parental Ca: -11; OX1R antag-2: -29

Screens as filed in PubChem BioAssay.
